According to ChEMBL document CHEMBL3779860, “A Designed Tryptophan- and Lysine/Arginine-Rich Antimicrobial Peptide with Therapeutic Potential for Clinical Antibiotic-Resistant Candida albicans Vaginitis” (J Med Chem, 2016):
In brackets after ≈: the same amount, converted by molar mass. Activity calls are given as the source filed them. The calls are words filed in the database; no cut-off is given here.

Columns and labels:
Bacillus subtilis = assay: Antimicrobial activity against Bacillus subtilis assessed as inhibition of […] growth after 16 hrs by broth dilution method; format: functional
How it was run: (§1)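 Broth dilution in LB broth; 100 µL of 2 × 10^5 CFU/mL bacterial suspension plus 10 µL sample (stock series in 0.9% NaCl) in 90 µL broth, 37°C for 16 h. Growth read as A600; MIC is the lowest concentration completely inhibiting growth. Mean of three independent experiments run in duplicate.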

Staphylococcus aureus = assay: Antimicrobial activity against Staphylococcus aureus ATCC 2592 assessed as inhibition of […] growth after 16 hrs by broth dilution method; format: functional; conditions: ATCC 2592, 16 h; how it was run: as §1
Candida albicans [1] = assay: Antimicrobial activity against Candida albicans ATCC 2002 assessed as inhibition of yeast growth after 16 hrs by broth dilution method; format: functional; conditions: ATCC 2002, 16 h
How it was run: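 Broth microdilution in Sabouraud liquid medium. Samples are stocks in 0.9% NaCl, 10 µL added to 90 µL broth plus 100 µL of 2 × 10^5 CFU/mL yeast suspension. Incubated 16 h at 28°C, growth read by A600. MIC is the lowest concentration completely inhibiting growth; mean of three independent experiments.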

Escherichia coli = assay: Antimicrobial activity against Escherichia coli ATCC 25922 assessed as inhibition of […] growth after 16 hrs by broth dilution method; format: functional; conditions: ATCC 25922, 16 h; how it was run: as §1
[2] = Hemolytic activity in human RBC after 30 mins; format: ADME, cell-based, Erythrocyte; conditions: for HC10: erythrocyte, 0.5 h; for HC50 at 0.5 h: red blood cells
How it was run: (§2)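 Serial dilutions were incubated with human erythrocytes for 30 min at 37°C. Supernatant absorbance was read at 540 nm after centrifugation. Hemolysis is expressed as % of the 1% Triton X-100 lysis value, pooled from three independent experiments. The highest concentration tested was 320 µg/mL.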

[3] = Induction of hemolysis in human RBC at 320 ug/mL after 30 mins; format: cell-based, Erythrocyte; conditions: red blood cells, read-out: Activity; how it was run: as §2
Candida albicans [4] = assay: Antimicrobial activity against antibiotic resistant Candida albicans clinical isolate 08030809 assessed as clone count at 10 mg/ml after 24 hrs by colony counting assay (Rvb > 10^5 CFU); format: functional
Mus musculus [5] = assay: (§3) Antiinflammatory activity in antibiotic resistant Candida albicans clinical isolate 08030809 induced mouse vaginitis model assessed as microabscess number in vaginal tissue at 200 ug administered as intravaginal instillation measured on day 6 by hematoxylin-eosin staining based microscopic method (reference value: 61); format: functional, Vagina
How it was run: (§4)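 Mice given weekly subcutaneous estradiol valerate (0.5 mg in 0.1 mL vegetable oil) 72 h before infection. Infected intravaginally with 20 µL of 10^7 CFU/mL C. albicans 08030809. Intravaginal instillation of 20 µL daily for 16 days. Vaginal canals excised after lavage, formalin-fixed, paraffin-embedded, HE-stained. Microabscesses counted per high-power field over 6 fields per section, three independent experiments.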

Candida albicans [6] = assay: Antimicrobial activity against antibiotic resistant Candida albicans clinical isolate 08030809 in mouse vaginitis model assessed as colony count in lavage liquid of vagina at 10 mg/ml administered as intravaginal instillation measured on day 16; format: functional
Candida albicans [7] = assay: Antimicrobial activity against antibiotic resistant Candida albicans clinical isolate 08030809 assessed as clone count at 10 mg/ml after 1 hr by colony counting assay (reference value: 228 +/- 23 CFU); format: functional
Candida albicans [8] = assay: Antimicrobial activity against antibiotic resistant Candida albicans clinical isolate 08030809 assessed as clone count at 10 mg/ml after 6 hrs by colony counting assay (reference value: 14536 +/- 2467 CFU); format: functional
Candida albicans [9] = assay: Antimicrobial activity against antibiotic resistant Candida albicans clinical isolate 08030809 assessed as clone count at 10 mg/ml after 12 hrs by colony counting assay (reference value: 54153 +/- 8769 CFU); format: functional
Candida albicans [10] = assay: Antimicrobial activity against antibiotic resistant Candida albicans clinical isolate 08030809 assessed as clone count at 10 mg/ml after 10 mins by colony counting assay (reference value: 102 +/- 11 CFU); format: functional
Mus musculus [11] = assay: Antiinflammatory activity in antibiotic resistant Candida albicans clinical isolate 08030809 induced mouse vaginitis model assessed as reduction in IL-6 secretion in vaginal tissue at 10 mg/ml administered as intravaginal instillation measured on day 10 by ELISA; format: functional, organism-based; conditions: Vagina
How it was run: (§5)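 Same estradiol-primed mouse model, infected intravaginally with C. albicans 08030809 and treated by intravaginal instillation (20 µL/mouse). Vaginal canals excised on day 10 of treatment and homogenised in 0.9% NaCl. Supernatant taken after 2,000 g for 15 min. TNF-α, IL-6, IL-1β and IL-10 measured by ELISA. Mean ± SE of three independent experiments; unpaired t-test versus vehicle.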

Mus musculus [12] = assay: as §3, with “after 16 days” for “on day 6”; format: functional, Vagina; how it was run: as §4
Candida albicans [13] = assay: Antimicrobial activity against antibiotic resistant Candida albicans clinical isolate 08030809 assessed as clone count at 10 mg/ml after 1 min by colony counting assay (reference value: 62 +/- 7 CFU); format: functional
Mus musculus [14] = assay: Antiinflammatory activity in antibiotic resistant Candida albicans clinical isolate 08030809 induced mouse vaginitis model assessed as reduction in TNF-alpha secretion in vaginal tissue at 10 mg/ml administered as intravaginal instillation measured on day 10 by ELISA; format: functional, organism-based; conditions: Vagina; how it was run: as §5
Mus musculus [15] = assay: Antiinflammatory activity in antibiotic resistant Candida albicans clinical isolate 08030809 induced mouse vaginitis model assessed as reduction in IL-1beta secretion in vaginal tissue at 10 mg/ml administered as intravaginal instillation measured on day 10 by ELISA; format: functional, organism-based; conditions: Vagina; how it was run: as §5
Candida albicans [16] = assay: Effect on cell membrane integrity in antibiotic resistant Candida albicans clinical isolate 08030809 at 20 ug/ml measured every 2 mins upto 20 mins by SYTOX green nucleic acid staining-based fluorescence assay; format: functional, organism-based
How it was run: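 Exponential-phase C. albicans 08030809 was washed and resuspended at 10^6 CFU/mL in 10 mM PBS pH 7.4. Cells were loaded with 0.1 µM (final) SYTOX Green for 15 min at 37°C with shaking, then test samples were added. Fluorescence (ex 488/em 530 nm) was recorded every 2 min as RFU. Mean ± SE of five independent experiments.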

Candida albicans [17] = assay: Antimicrobial activity against antibiotic resistant Candida albicans clinical isolate 08030809 assessed as clone count at 10 mg/ml after 3 hrs by colony counting assay (reference value: 3687 +/- 543 CFU); format: functional
Mus musculus [18] = assay: Antiinflammatory activity in antibiotic resistant Candida albicans clinical isolate 08030809 induced mouse vaginitis model assessed as reduction in IL-10 secretion in vaginal tissue at 10 mg/ml administered as intravaginal instillation measured on day 10 by ELISA; format: functional, organism-based; conditions: Vagina; how it was run: as §5
Candida albicans [19] = assay: Antimicrobial activity against antibiotic resistant Candida albicans clinical isolate 08030809 in mouse vaginitis model assessed as decrease in colony count in lavage liquid of vagina at 10 mg/ml administered as intravaginal instillation measured on day 16; format: functional; conditions: isolate 08030809, Vagina, topical, 384 h
Candida albicans [20] = assay: Antimicrobial activity against antibiotic resistant Candida albicans clinical isolate 08030809 assessed as clone count at 10 mg/ml after 30 mins by colony counting assay (reference value: 156 +/- 16 CFU); format: functional

Row | Compound | MIC (Bacillus subtilis) [µg/mL] | MIC (Staphylococcus aureus) [µg/mL] | MIC (Candida albicans [1]) [µg/mL] | MIC (Escherichia coli) [µg/mL] | HC10 [2] [µg/mL] | HC50 at 0.5 h [2] [µg/mL] | hemolysis at 0.5 h, 320 ug/mL [3] [%] | further results
1 | H-VKRFKKFFRKFKKSV-NH2 [listing 1 of 2 here] | > 100 | > 100 | 9.38 | 37.5 | – | – | – | –
2 | H-VKRFKKFFRKFKKSV-NH2 [listing 2 of 2 here] | – | – | – | – | > 320 | > 320 | 7.5 | –
3 | H-VKRFKKFFRKLKKSV-NH2 | 75 | > 100 | 18.8 | 18.8 | > 320 | > 320 | 9.7 | –
4 | CC1(C)S[C@@H]2[C@H](NC(=O)[C@H](N)c3ccccc3)C(=O)N2[C@H]1C(=O)O [AMPICILLIN] | 0.02 (≈ 0.0572 µM) | 0.15 (≈ 0.429 µM) | – | 18.7 (≈ 53.5 µM) | – | – | – | –
5 | H-VKWRWKKWRWKWKWKV-NH2 [listing 1 of 2 here] | > 100 | > 100 | > 100 | > 100 | – | – | – | –
6 | H-VKRWKKFWRKWKKWW-NH2 [listing 1 of 2 here] | – | – | – | – | 51.7 | > 320 | 27.6 | –
7 | H-VKWRWKWKWRWKWKWKV-NH2 | > 100 | > 100 | > 100 | > 100 | 62.8 | > 320 | 30.8 | –
8 | H-VKWRWKKWRWKWKWKV-NH2 [listing 2 of 2 here] | – | – | – | – | 178.3 | > 320 | 17.6 | –
9 | OC(Cn1cncn1)(Cn1cncn1)c1ccc(F)cc1F [FLUCONAZOLE] | – | – | 18.7 (≈ 61.1 µM) | – | – | – | – | –
10 | H-VKRWKKFWRKWKKWW-NH2 [listing 2 of 2 here] | 4.69 | 4.69 | 2.34 | 18.8 | – | – | – | –
11 | H-VKRWKKWWRKLKKSV-NH2 | > 100 | > 100 | 9.38 | 18.8 | > 320 | > 320 | 8.7 | –
12 | H-KFFRKLKKSVKKRAKEFFKKPRVIGVSIPF-OH | 9.38 | > 100 | 4.7 | 2.34 | > 320 | > 320 | 7.4 | –
13 | Clc1ccccc1C(c1ccccc1)(c1ccccc1)n1ccnc1 [CLOTRIMAZOLE] | – | – | – | – | – | – | – | Activity (Candida albicans [4]): 57425 CFU; Activity (Mus musculus [5]): 18; Activity (Candida albicans [6]): 1.2 ×10⁴ CFU/ml; Activity (Candida albicans [7]): 178 CFU; Activity (Candida albicans [8]): 2674 CFU; Activity (Candida albicans [9]): 15789 CFU; Activity (Candida albicans [10]): 64 CFU; Activity (Mus musculus [11]): inactive; Activity (Mus musculus [12]): 10; Activity (Candida albicans [13]): 42 CFU; Activity (Mus musculus [14]): inactive; Activity (Mus musculus [15]): inactive; Activity (Candida albicans [16]): inactive; Activity (Candida albicans [17]): 533 CFU; Activity (Mus musculus [18]): inactive; inhibition in vivo at 10000 µg/mL (Candida albicans [19]): 38%; Activity (Candida albicans [20]): 106 CFU
